Measured values reported in ChEMBL document CHEMBL5058577, “EUbOPEN Chemogenomics Library 2 (Multiplex)” (2022).

Test system: HEK-293T
Assay: Multiplex assay against HEK293T
Format: toxicity, cell-based
Conditions: human
Summary of the method: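 Cells were classed with CellPathfinder machine-learning gating, first as Hoechst high-intensity objects or normal cells, then (normal cells) as healthy, pyknosed or fragmented nuclei, and finally (pyknosed cells) as mitotic or apoptotic. Staining of live cells at seeding used Hoechst33342, BioTracker Green Microtubule Cytoskeleton Dye, MitoTracker Red and Annexin V Alexa Fluor 680, with imaging on a CQ1 microscope at 37°C and 5% CO2 after compound addition. Tubulin, mitochondrial-mass and membrane-permeability phenotypes are per cents of healthy-nucleus cells.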

[1] = 12 h, 1 µM, compound concentration 1 uM, replicate 1
[2] = 12 h, 1 µM, compound concentration 1 uM, replicate 2
[3] = 12 h, 10 µM, compound concentration 10 uM, replicate 1
[4] = 12 h, 10 µM, compound concentration 10 uM, replicate 2
[5] = 24 h, 1 µM, compound concentration 1 uM, replicate 1
[6] = 24 h, 1 µM, compound concentration 1 uM, replicate 2
[7] = 24 h, 10 µM, compound concentration 10 uM, replicate 1
[8] = 24 h, 10 µM, compound concentration 10 uM, replicate 2
[9] = 48 h, 1 µM, compound concentration 1 uM, replicate 1
[10] = 48 h, 1 µM, compound concentration 1 uM, replicate 2
[11] = 48 h, 10 µM, compound concentration 10 uM, replicate 1
[12] = 48 h, 10 µM, compound concentration 10 uM, replicate 2

CN1CCN2c3ccccc3Cc3ccccc3C2C1.Cl (centres undefined) [MIANSERIN HYDROCHLORIDE]
Population Apoptotic (%) [1]: 23% | Population Fragmented Nuclei (%) [1]: 5% | Population Healthy Nuclei (%) [1]: 79% | Population Hoechst High Intensity Objects (%) [1]: 5% | Population Membrane Permeable-Phenotype (%) [1]: 0% | Population Mitochondria Different-Phenotype (%) [1]: 36% | Population Mitotic Cells (%) [1]: 76% | Population Normal (%) [1]: 94% | Population Pyknosed Nuclei (%) [1]: 14% | Population Tubulin-Different-Phenotype (%) [1]: 21% | Total Cell Count [1]: 338 | Population Apoptotic (%) [2]: 46% | Population Fragmented Nuclei (%) [2]: 7% | Population Healthy Nuclei (%) [2]: 77% | Population Hoechst High Intensity Objects (%) [2]: 10% | Population Mitochondria Different-Phenotype (%) [2]: 63% | Population Mitotic Cells (%) [2]: 53% | Population Normal (%) [2]: 89% | Population Tubulin-Different-Phenotype (%) [2]: 17% | Total Cell Count [2]: 376 | Population Apoptotic (%) [3]: 34% | Population Fragmented Nuclei (%) [3]: 5% | Population Healthy Nuclei (%) [3]: 81% | Population Hoechst High Intensity Objects (%) [3]: 9% | Population Membrane Permeable-Phenotype (%) [3]: 1% | Population Mitochondria Different-Phenotype (%) [3]: 45% | Population Mitotic Cells (%) [3]: 65% | Population Normal (%) [3]: 90% | Population Pyknosed Nuclei (%) [3]: 13% | Population Tubulin-Different-Phenotype (%) [3]: 40% | Total Cell Count [3]: 410 | Population Apoptotic (%) [4]: 42% | Population Healthy Nuclei (%) [4]: 85% | Population Hoechst High Intensity Objects (%) [4]: 4% | Population Membrane Permeable-Phenotype (%) [4]: 0% | Population Mitochondria Different-Phenotype (%) [4]: 53% | Population Mitotic Cells (%) [4]: 57% | Population Normal (%) [4]: 95% | Population Pyknosed Nuclei (%) [4]: 8% | Population Tubulin-Different-Phenotype (%) [4]: 28% | Total Cell Count [4]: 491 | Population Apoptotic (%) [5]: 22% | Population Fragmented Nuclei (%) [5]: 9% | Population Healthy Nuclei (%) [5]: 80% | Population Hoechst High Intensity Objects (%) [5]: 1% | Population Membrane Permeable-Phenotype (%) [5]: 0% | Population Mitochondria Different-Phenotype (%) [5]: 21% | Population Mitotic Cells (%) [5]: 77% | Population Normal (%) [5]: 98% | Population Pyknosed Nuclei (%) [5]: 10% | Population Tubulin-Different-Phenotype (%) [5]: 14% | Total Cell Count [5]: 479 | Population Apoptotic (%) [6]: 26% | Population Fragmented Nuclei (%) [6]: 10% | Population Hoechst High Intensity Objects (%) [6]: 8% | Population Mitochondria Different-Phenotype (%) [6]: 37% | Population Mitotic Cells (%) [6]: 73% | Population Normal (%) [6]: 91% | Population Pyknosed Nuclei (%) [6]: 9% | Population Tubulin-Different-Phenotype (%) [6]: 16% | Total Cell Count [6]: 486 | Population Apoptotic (%) [7]: 24% | Population Fragmented Nuclei (%) [7]: 8% | Population Healthy Nuclei (%) [7]: 77% | Population Hoechst High Intensity Objects (%) [7]: 5% | Population Membrane Permeable-Phenotype (%) [7]: 0% | Population Mitochondria Different-Phenotype (%) [7]: 31% | Population Mitotic Cells (%) [7]: 75% | Population Normal (%) [7]: 94% | Population Pyknosed Nuclei (%) [7]: 14% | Population Tubulin-Different-Phenotype (%) [7]: 34% | Total Cell Count [7]: 486 | Population Apoptotic (%) [8]: 32% | Population Fragmented Nuclei (%) [8]: 5% | Population Healthy Nuclei (%) [8]: 84% | Population Hoechst High Intensity Objects (%) [8]: 3% | Population Mitochondria Different-Phenotype (%) [8]: 36% | Population Mitotic Cells (%) [8]: 67% | Population Normal (%) [8]: 96% | Population Pyknosed Nuclei (%) [8]: 10% | Population Tubulin-Different-Phenotype (%) [8]: 21% | Total Cell Count [8]: 612 | Population Apoptotic (%) [9]: 13% | Population Fragmented Nuclei (%) [9]: 15% | Population Healthy Nuclei (%) [9]: 77% | Population Hoechst High Intensity Objects (%) [9]: 1% | Population Membrane Permeable-Phenotype (%) [9]: 1% | Population Mitochondria Different-Phenotype (%) [9]: 15% | Population Mitotic Cells (%) [9]: 86% | Population Normal (%) [9]: 98% | Population Pyknosed Nuclei (%) [9]: 6% | Population Tubulin-Different-Phenotype (%) [9]: 9% | Total Cell Count [9]: 812 | Population Apoptotic (%) [10]: 37% | Population Fragmented Nuclei (%) [10]: 16% | Population Healthy Nuclei (%) [10]: 78% | Population Hoechst High Intensity Objects (%) [10]: 3% | Population Membrane Permeable-Phenotype (%) [10]: 0% | Population Mitochondria Different-Phenotype (%) [10]: 18% | Population Mitotic Cells (%) [10]: 62% | Population Normal (%) [10]: 96% | Population Pyknosed Nuclei (%) [10]: 4% | Total Cell Count [10]: 761 | Population Apoptotic (%) [11]: 24% | Population Fragmented Nuclei (%) [11]: 14% | Population Healthy Nuclei (%) [11]: 76% | Population Hoechst High Intensity Objects (%) [11]: 2% | Population Membrane Permeable-Phenotype (%) [11]: 0% | Population Mitochondria Different-Phenotype (%) [11]: 18% | Population Mitotic Cells (%) [11]: 75% | Population Normal (%) [11]: 97% | Population Pyknosed Nuclei (%) [11]: 8% | Population Tubulin-Different-Phenotype (%) [11]: 17% | Total Cell Count [11]: 702 | Population Apoptotic (%) [12]: 35% | Population Healthy Nuclei (%) [12]: 79% | Population Hoechst High Intensity Objects (%) [12]: 1% | Population Membrane Permeable-Phenotype (%) [12]: 1% | Population Mitochondria Different-Phenotype (%) [12]: 14% | Population Mitotic Cells (%) [12]: 64% | Population Normal (%) [12]: 98% | Population Pyknosed Nuclei (%) [12]: 6% | Population Tubulin-Different-Phenotype (%) [12]: 11% | Total Cell Count [12]: 860
